These results are taken from ChEMBL document CHEMBL1124299, “Synthesis and thromboxane A2 antagonist activity of N-benzyltrimetoquinol analogues” (J Med Chem, 1988).

The species entered for experiment [1] is Homo sapiens. Briefly: Inhibition of 0.5-0.7 uM of U-46,619 induced [14C]5-HT secretion. The class given is functional. The procedure, abridged:
(§1)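 Human platelet-rich plasma from medication-free volunteers. Dense-granule secretion measured as release of radioactivity from prelabeled platelets, induced by ADP or U46619. Inhibitors added 1 min before the inducer, which was used at the minimum concentration giving maximal aggregation. Values are IC50s.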

For experiment [2], the species on record is Rattus norvegicus. Briefly: Log of KB that is, inhibition of U-46,619-induced contraction of Rat thoracic aorta in the presence of indomethacin. The format is functional.
Experiment [3] is filed under the species Homo sapiens. The experiment in a line: Inhibition of 1.5-1.9 uM of ADP-induced human platelet aggregation. The class given is functional. The procedure, abridged: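 Platelet-rich plasma from human volunteers free of medication for at least 10 days. Turbidometric (Born) aggregation in a dual-channel aggregometer, with ADP at the minimum concentration giving maximal aggregation. Inhibitor added 1 min before ADP. IC50 derived from the change in light-transmittance amplitude at 6 min. Mean ± SEM of three preparations.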

The species entered for experiment [4] is Rattus norvegicus. Briefly: Inhibition of U-46,619-induced contraction of Rat thoracic aorta in the presence of indomethacin (control). The class given is functional. The procedure, abridged:
(§2)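 Rat thoracic aortic strips equilibrated 1 h in Krebs-Henseleit solution containing 3 X 10^-6 M indomethacin; TMQ analogues tested at 100 µM against U46619-induced contraction. Cumulative U46619 concentration-response curves by the van Rossum method. U46619 EC50 read graphically from individual percent response vs log concentration plots and expressed as pD2. Significance level 5% versus control.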

The species named for experiment [5] is Homo sapiens. Briefly: Inhibition of 0.5-0.7 uM of U-46,619 induced human platelet aggregation. The format is functional. Put shortly: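 Human platelet-rich plasma from donors medication-free for at least 10 days. Born turbidometric aggregation, with U46619 at the minimum concentration giving maximal aggregation. Inhibitor added 1 min before U46619. IC50 taken from the change in light-transmittance amplitude at 4 min.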

The species entered for experiment [6] is Homo sapiens. Briefly: Inhibition of 0.5-0.7 uM of ADP induced [14C]5-HT secretion. The format is functional, organism-based. The conditions noted are these: in the assay text read “1.5-1.9 uM” for “0.5-0.7 uM”. Put shortly: as §1
The species entered for experiment [7] is Rattus norvegicus. Briefly: Inhibition of U-46,619-induced contraction of Rat thoracic aorta in the presence of indomethacin, KB. The format is functional.
The species named for experiment [8] is Rattus norvegicus. Briefly: Inhibition of U-46,619-induced contraction of Rat thoracic aorta in the presence of indomethacin, at conc 100 uM. The class given is functional. Put shortly:
as §2

For experiment [9], the species on record is Rattus norvegicus. The experiment in a line: Inhibition of U-46,619-induced contraction of Rat thoracic aorta in the presence of indomethacin. The class given is functional. The procedure, abridged:
as §2

The species named for experiment [10] is Rattus norvegicus. Briefly: Inhibition of U-46,619-induced contraction of Rat thoracic aorta expressed as pKB value of the compound. The class given is functional.
For experiment [11], the species on record is Rattus norvegicus. Briefly: Inhibition of U-46,619-induced contraction of Rat thoracic aorta in the presence of indomethacin control). The class given is functional. The procedure, abridged:
as §2

Experiment [12] is filed under the species Rattus norvegicus. The experiment in a line: Inhibition of U-46,619-induced contraction of Rat thoracic aorta in the presence of indomethacin(control). The format is functional. Put shortly: as §2
For experiment [13], the species on record is Rattus norvegicus. Briefly: Inhibition against U-46,619-induced contraction of Rat thoracic aorta was determined expressed as pA2. The format is functional. As to conditions: read-out: pA2 (converted).

As for `COc1cc(CC2c3cc(O)c(O)cc3CCN2Cc2ccc(N)cc2)cc(OC)c1OC` (stereo not given), the IC50 in the experiment listed under Homo sapiens [1] came to 27.1 µM; in the experiment listed under Homo sapiens [3], 40 µM; in the experiment filed under Homo sapiens [5] it was 27 µM; in the experiment listed under Homo sapiens [6] it was 29.1 µM. Further, in the experiment listed under Rattus norvegicus [2], the pKB is 3.79. Moreover, the pD2 was 8.26 in the experiment listed under Rattus norvegicus [4] and 8.03 in the experiment filed under Rattus norvegicus [8]. Further, the Kb in the experiment listed under Rattus norvegicus [7] was 162 µM.
Take `COc1ccc(CN2CCc3cc(O)c(O)cc3C2Cc2cc(OC)c(OC)c(OC)c2)cc1` (stereo not given): the IC50 stood at 56.2 µM in the experiment filed under Homo sapiens [1] and 50.2 µM in the experiment filed under Homo sapiens [5]. The pKB in the experiment listed under Rattus norvegicus [2] is 4.16. The pD2 turned out to be 8.07 in the experiment listed under Rattus norvegicus [4] and 7.64 in the experiment filed under Rattus norvegicus [8]. Besides, in the experiment listed under Rattus norvegicus [7], the Kb was 69.2 µM.
Take `COc1cc(NCc2ccc3nc(N)nc(N)c3c2C)cc(OC)c1OC` [TRIMETREXATE]: the values for the concentration for half-maximal inhibition (IC50) in the experiment filed under Homo sapiens [1] and in the experiment listed under Homo sapiens [5] were 0.75 µM and 0.77 µM, respectively. For the same compound, in the experiment filed under Rattus norvegicus [9], the Kb was found to be 4.26 µM. The compound also returned a pKB in the experiment listed under Rattus norvegicus [10] of 5.37. In addition, in the experiment filed under Rattus norvegicus [8], the pD2 was determined as 6.78.
In the case of `COc1cc(CC2c3cc(O)c(O)cc3CCN2Cc2ccc([N+](=O)[O-])cc2)cc(OC)c1OC` (stereo not given), the IC50 was 269 µM in the experiment filed under Homo sapiens [1], 359 µM in the experiment filed under Homo sapiens [3], 296 µM in the experiment listed under Homo sapiens [5] and 289 µM in the experiment listed under Homo sapiens [6]. Further, in the experiment listed under Rattus norvegicus [2], the pKB was 4.05. The values for the pD2 in the experiment filed under Rattus norvegicus [4] and in the experiment listed under Rattus norvegicus [8] were 8.21 and 7.84, respectively. Moreover, the Kb in the experiment filed under Rattus norvegicus [7] amounted to 89.1 µM.
As for `COc1cc(CC2c3cc(O)c(O)cc3CCN2Cc2ccc(Cl)c(Cl)c2)cc(OC)c1OC` (stereo not given), the IC50 in the experiment filed under Homo sapiens [1] was 264 µM; in the experiment filed under Homo sapiens [5], 257 µM. Moreover, the pD2 turned out to be 8.12 in the experiment filed under Rattus norvegicus [11] and 8.22 in the experiment listed under Rattus norvegicus [8].
As to `COc1cc(CC2c3cc(O)c(O)cc3CCN2Cc2ccc(C)cc2)cc(OC)c1OC` (stereo not given), the pD2 in the experiment filed under Rattus norvegicus [12] stood at 8.05; in the experiment listed under Rattus norvegicus [8] it was 7.58. Moreover, the results for the half-inhibitory concentration (IC50) in the experiment listed under Homo sapiens [1] and in the experiment listed under Homo sapiens [5] were 40.4 µM and 55.9 µM, respectively. Further, in the experiment listed under Rattus norvegicus [2], the negative-log KB (pKB) amounted to 4.26. Moreover, the Kb in the experiment listed under Rattus norvegicus [13] was 30.2 µM; in the experiment filed under Rattus norvegicus [7] it was 55 µM.
On to `COc1cc(CC2c3cc(O)c(O)cc3CCN2Cc2ccc(Cl)cc2)cc(OC)c1OC` (stereo not given), for which the results for the IC50 in the experiment filed under Homo sapiens [1] and in the experiment filed under Homo sapiens [5] were 128 µM and 119 µM, respectively. For the same compound, the pD2 was found to be 8.1 in the experiment listed under Rattus norvegicus [4] and 8.09 in the experiment listed under Rattus norvegicus [8].
Turning to `COc1cc(CC2c3cc(O)c(O)cc3CCN2Cc2ccccc2)cc(OC)c1OC` (stereo not given), the half-inhibitory concentration (IC50) in the experiment listed under Homo sapiens [1] came to 66.4 µM; in the experiment filed under Homo sapiens [3], 67.5 µM; in the experiment filed under Homo sapiens [5] it was 67.4 µM; in the experiment filed under Homo sapiens [6], 54.1 µM. Also, the negative logarithm of the KB (pKB) in the experiment listed under Rattus norvegicus [2] worked out at 3.86. The values for the pD2 in the experiment listed under Rattus norvegicus [4] and in the experiment filed under Rattus norvegicus [8] were 8.11 and 7.86, respectively. For the same compound, the Kb in the experiment filed under Rattus norvegicus [7] is 138 µM.
